# Measurements collected from several papers.
# Each line is one published result; the experiments were not run side by side.
# Cell line: A549
# Read-out: cell growth or viability
Compound,assay,setting,endpoint,result
O=C(CN1C(=O)/C(=C/c2ccc(F)cc2)SC1=S)Nc1ccccc1,MTT,10 µM,inhibition,27.6%
COc1ccccc1OCCNCC(O)COc1cccc2[nH]c3ccccc3c12 (centres unmarked),CCK-8,"100 µM, 72 h",viability,< 50%
COC(C)(C)CCC[C@](C)(O)[C@H]1CC[C@]2(C)[C@@H]1[C@H](O)C[C@@H]1[C@@]3(C)CC[C@H](O)C(C)(C)[C@@H]3CC[C@]12C,MTT,72 h,IC80,35.9 µM
COc1cccc2c1C(=O)c1c(O)c3c(c(O)c1C2=O)C[C@@](O)(C(=O)CO)C[C@@H]3O[C@H]1C[C@H](N)[C@H](O)[C@H](C)O1,SRB,48 h,GI50,< 10 µg/mL
O=C1Nc2ccccc2C1=NNc1nnc(Cc2ccccc2)c2ccccc12,,30 µM,inhibition,81.1%
CNS(=O)(=O)Nc1nccc(Cc2c(C)c3ccc(Oc4ncccn4)cc3oc2=O)c1F,CCK-8,,GI50,5.07 µM
O=C(CN1C(=O)/C(=C/c2ccccc2)SC1=S)Nc1ccccc1,MTT,10 µM,inhibition,43.3%
COc1cccc2c1C(=O)c1c(O)c3c(c(O)c1C2=O)C[C@@](O)(C(=O)CO)C[C@@H]3O[C@H]1C[C@H](N)[C@H](O)[C@H](C)O1,MTT,72 h,GI50,5.66 µM
O=C(CN1C(=O)/C(=C/c2ccc(C(F)(F)F)cc2)SC1=S)Nc1ccccc1,MTT,10 µM,inhibition,27.8%
COc1ccc(CCNCC(O)COc2cccc(C)c2)cc1OC (centres unmarked),CCK-8,"100 µM, 72 h",viability,< 50%
O=C(CN1C(=O)/C(=C/c2ccco2)SC1=S)Nc1ccccc1,MTT,10 µM,inhibition,39.5%
C[C@]12CC[C@@H]3c4ccc(O)cc4CC[C@H]3[C@@H]1CC[C@@H]2O,ATP luminescence,72 h,EC90,56.1 µM
O=C(CN1C(=O)/C(=C/c2ccccn2)SC1=S)Nc1ccccc1,MTT,10 µM,inhibition,32.6%
COc1ccc(-c2nc(NN=C3C(=O)Nc4ccc(F)cc43)c3ccccc3n2)cc1OC,,30 µM,inhibition,4.9%
C=C(c1ccc(C(=O)O)cc1)c1cc2c(cc1C)C(C)(C)CCC2(C)C,MTT,72 h,EC50,58 µM
COc1ccc2c(c1)C(=NNc1ncnc3cc(OC)c(OC)cc13)C(=O)N2,,10 µM,inhibition,-10.4%
CC(C)=CCC[C@](C)(O)[C@H]1CC[C@]2(C)[C@@H]1[C@H](O)C[C@@H]1[C@@]3(C)CC[C@H](O[C@@H]4O[C@H](CO)[C@@H](O)[C@H](O)[C@H]4O[C@@H]4O[C@H](CO)[C@@H](O)[C@H](O)[C@H]4O)C(C)(C)[C@@H]3CC[C@]12C,MTT,72 h,IC20,> 100 µM
COc1ccc2c(c1)C(=NNc1nc(-c3ccc(OC)c(OC)c3)nc3ccccc13)C(=O)N2,,30 µM,inhibition,17%
CC(C)c1ccc(/C=C2\SC(=S)N(CC(=O)Nc3ccccc3)C2=O)cc1,MTT,10 µM,inhibition,22.5%
CN1C[C@H](C(=O)N[C@]2(C)O[C@@]3(O)[C@@H]4CCCN4C(=O)[C@H](Cc4ccccc4)N3C2=O)C[C@@H]2c3cccc4[nH]cc(c34)C[C@H]21,MTT,72 h,EC50,43 µM
